Results reported in ChEMBL document CHEMBL2390921, “A novel benzazepinone sodium channel blocker with oral efficacy in a rat model of neuropathic pain” (Bioorg Med Chem Lett, 2013).
pIC50: −log10 of the molar value.

Key:
hERG (KCNH2) = hERG (KCNH2) (Homo sapiens, UniProt Q12809); test: Displacement of [35S]-MK0499 from human ERG expressed in HEK293 cell membranes at 10 uM after 2 hrs by liquid scintillation counting analysis relative to control; conditions: membranes of HEK293 cells that express human ERG, probe [35S]-MK0499
Chain of hERG (KCNH2) (Q12809 whole entry): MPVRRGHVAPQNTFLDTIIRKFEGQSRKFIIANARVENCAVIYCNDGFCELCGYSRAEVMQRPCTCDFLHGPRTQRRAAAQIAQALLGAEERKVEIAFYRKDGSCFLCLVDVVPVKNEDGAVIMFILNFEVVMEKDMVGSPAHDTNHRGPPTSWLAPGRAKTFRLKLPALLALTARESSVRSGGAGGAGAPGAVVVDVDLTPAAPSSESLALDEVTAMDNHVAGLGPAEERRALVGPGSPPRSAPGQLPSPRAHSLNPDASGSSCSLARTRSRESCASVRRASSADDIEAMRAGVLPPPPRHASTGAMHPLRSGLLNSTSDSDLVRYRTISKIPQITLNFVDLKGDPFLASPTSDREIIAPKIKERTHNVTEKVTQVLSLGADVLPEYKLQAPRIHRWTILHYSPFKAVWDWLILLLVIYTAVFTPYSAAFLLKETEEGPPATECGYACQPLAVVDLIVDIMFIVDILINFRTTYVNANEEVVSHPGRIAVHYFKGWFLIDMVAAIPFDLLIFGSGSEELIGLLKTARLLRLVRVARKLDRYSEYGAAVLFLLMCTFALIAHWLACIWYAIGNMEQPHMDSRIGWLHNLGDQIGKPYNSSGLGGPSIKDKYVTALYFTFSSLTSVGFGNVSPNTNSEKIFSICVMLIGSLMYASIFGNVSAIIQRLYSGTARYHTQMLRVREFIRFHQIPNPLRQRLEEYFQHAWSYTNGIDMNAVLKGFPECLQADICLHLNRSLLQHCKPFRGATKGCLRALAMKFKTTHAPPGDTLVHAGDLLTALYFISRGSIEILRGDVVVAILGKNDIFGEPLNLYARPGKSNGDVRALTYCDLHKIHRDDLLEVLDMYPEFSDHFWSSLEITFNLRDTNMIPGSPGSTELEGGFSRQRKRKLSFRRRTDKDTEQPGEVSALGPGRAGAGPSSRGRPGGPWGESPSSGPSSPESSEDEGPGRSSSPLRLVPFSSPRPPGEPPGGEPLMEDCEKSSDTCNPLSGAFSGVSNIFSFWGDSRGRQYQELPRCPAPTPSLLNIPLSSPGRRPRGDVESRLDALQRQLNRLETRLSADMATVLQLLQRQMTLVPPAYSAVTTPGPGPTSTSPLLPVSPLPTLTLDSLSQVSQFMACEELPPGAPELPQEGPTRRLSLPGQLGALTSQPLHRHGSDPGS
In short: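 hERG binding assay measuring displacement of 35S-labelled MK-0499, a known hERG blocker.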

[1] = Plasma clearance in Sprague-Dawley rat at 3 mg/kg, po and 1 mg/kg, iv; format: ADME, organism-based
In short: (§1)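 Fasted male Sprague–Dawley rats (n = 3 per route) were dosed with 1.5 mg/mL solutions in PEG300/water or DMSO/PEG300/water, either 1.0 mg/kg iv via femoral-vein cannula or 3.0 mg/kg by oral gavage. Blood was sampled at 5 min (iv only), 15 and 30 min, and 1, 2, 4, 6 and 8 h. Plasma levels were measured by LC–MS/MS after acetonitrile protein precipitation.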

[2] = Half life in Sprague-Dawley rat at 3 mg/kg, po and 1 mg/kg, iv; format: ADME, organism-based; conditions: in vivo; in short: as §1
[3] = target: Sodium channel protein type 9 subunit alpha (Homo sapiens, UniProt Q15858); test: Inhibition of human NaV1.7 channel expressed in HEK293 cells by FRET assay; format: cell-based
Chain of Sodium channel protein type 9 subunit alpha (Q15858 whole entry): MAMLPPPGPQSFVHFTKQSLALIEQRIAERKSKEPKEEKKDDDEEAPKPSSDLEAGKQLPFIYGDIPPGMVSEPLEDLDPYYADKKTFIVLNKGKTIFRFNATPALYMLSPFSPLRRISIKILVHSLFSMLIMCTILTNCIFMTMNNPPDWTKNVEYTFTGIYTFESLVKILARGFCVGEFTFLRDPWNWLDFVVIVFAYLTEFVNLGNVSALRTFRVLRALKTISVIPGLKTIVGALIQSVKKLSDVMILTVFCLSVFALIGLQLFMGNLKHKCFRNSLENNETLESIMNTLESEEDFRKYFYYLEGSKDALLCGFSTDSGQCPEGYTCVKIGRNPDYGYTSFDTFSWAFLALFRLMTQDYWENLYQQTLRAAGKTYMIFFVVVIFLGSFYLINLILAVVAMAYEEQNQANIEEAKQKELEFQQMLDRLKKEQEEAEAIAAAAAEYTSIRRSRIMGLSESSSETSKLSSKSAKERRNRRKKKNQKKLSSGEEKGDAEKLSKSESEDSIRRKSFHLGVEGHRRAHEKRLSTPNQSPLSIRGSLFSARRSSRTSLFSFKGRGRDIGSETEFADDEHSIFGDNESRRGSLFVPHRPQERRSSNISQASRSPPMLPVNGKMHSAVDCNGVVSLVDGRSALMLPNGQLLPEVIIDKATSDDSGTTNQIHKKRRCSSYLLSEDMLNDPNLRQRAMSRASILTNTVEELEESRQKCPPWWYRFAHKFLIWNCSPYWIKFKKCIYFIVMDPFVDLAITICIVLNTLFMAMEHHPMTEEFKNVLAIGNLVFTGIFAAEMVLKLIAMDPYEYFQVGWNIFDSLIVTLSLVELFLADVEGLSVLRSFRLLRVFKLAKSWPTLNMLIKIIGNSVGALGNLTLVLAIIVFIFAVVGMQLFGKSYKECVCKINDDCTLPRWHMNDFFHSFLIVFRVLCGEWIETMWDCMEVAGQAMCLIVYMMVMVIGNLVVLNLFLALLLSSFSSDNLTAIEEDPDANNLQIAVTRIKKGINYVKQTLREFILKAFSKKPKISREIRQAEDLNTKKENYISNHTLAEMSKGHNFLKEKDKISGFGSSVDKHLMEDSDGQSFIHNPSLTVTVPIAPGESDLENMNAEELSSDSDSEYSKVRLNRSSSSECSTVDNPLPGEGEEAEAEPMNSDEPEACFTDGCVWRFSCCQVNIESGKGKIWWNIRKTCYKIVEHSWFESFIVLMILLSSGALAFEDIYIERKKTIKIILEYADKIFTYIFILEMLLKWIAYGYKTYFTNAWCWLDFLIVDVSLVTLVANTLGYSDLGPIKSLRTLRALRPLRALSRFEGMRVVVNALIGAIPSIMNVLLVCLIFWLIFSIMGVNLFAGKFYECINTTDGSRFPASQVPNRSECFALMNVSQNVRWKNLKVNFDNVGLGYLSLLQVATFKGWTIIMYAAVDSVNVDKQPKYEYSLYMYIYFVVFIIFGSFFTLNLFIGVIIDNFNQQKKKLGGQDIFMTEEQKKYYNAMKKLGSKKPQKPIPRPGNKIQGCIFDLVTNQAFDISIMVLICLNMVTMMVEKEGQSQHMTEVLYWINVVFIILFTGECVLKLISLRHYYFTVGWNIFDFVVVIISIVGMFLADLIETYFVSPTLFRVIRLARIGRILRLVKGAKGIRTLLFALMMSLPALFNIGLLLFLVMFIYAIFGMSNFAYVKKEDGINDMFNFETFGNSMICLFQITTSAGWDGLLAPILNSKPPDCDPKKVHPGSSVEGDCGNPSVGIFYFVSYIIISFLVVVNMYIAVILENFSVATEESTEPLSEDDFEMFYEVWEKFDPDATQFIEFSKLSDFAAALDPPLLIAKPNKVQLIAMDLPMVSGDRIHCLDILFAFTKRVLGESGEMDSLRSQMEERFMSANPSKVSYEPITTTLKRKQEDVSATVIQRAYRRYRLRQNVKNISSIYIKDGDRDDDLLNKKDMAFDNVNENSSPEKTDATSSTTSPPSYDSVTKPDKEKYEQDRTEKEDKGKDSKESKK
In short: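 HEK293 cells stably expressing human Nav1.7. Channel block was read in a functional membrane-potential assay based on FRET between two membrane-associated dyes; IC50 determined.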

[4] = Oral bioavailability in Sprague-Dawley rat at 3 mg/kg; format: ADME, organism-based; conditions: in vivo; in short: as §1
Rattus norvegicus [5] = test: Dose normalized AUC in Sprague-Dawley rat at 3 mg/kg, po; format: ADME, organism-based; design: dose 3 mg/kg, route oral; conditions: in vivo; in short: as §1
Rattus norvegicus [6] = test: Analgesic activity in po dosed rat spinal nerve ligation neuropathic pain model assessed as reversal of allodynia measured at 2 to 4 hrs; format: functional
In short: (§2)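 Rat spinal nerve ligation model. Seven days after surgery, rats received a single oral dose (3, 10 or 30 mg/kg) of test agent or vehicle. Tactile allodynia was scored at 2, 4, 8 and 24 h post-dose with calibrated von Frey filaments using an up-down paradigm. Threshold is the force giving a 50% withdrawal rate. %MPE = (post-compound − post-SNL)/(pre-SNL − post-SNL) × 100, where 100% is full reversal.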

Rattus norvegicus [7] = test: Analgesic activity in rat spinal nerve ligation neuropathic pain model assessed as reversal of allodynia at 30 mg/kg, po measured at 2 hrs relative to control; format: functional; in short: as §2
Rattus norvegicus [8] = test: Neurotoxicity in rat assessed as reduction in latency time at => 30 mg/kg, po after 2 hrs by rotarod test relative to vehicle-treated control; format: toxicity, organism-based; design: dose 30 mg/kg, route oral; scale not given: the % may be the effect or the level left; conditions: in vivo
In short: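 Rats trained on rotarod 3 min at 10 rpm; single oral dose of test compound or vehicle (30 or 100 mg/kg); tested at 2 and 4 h post-dose with speed at 10 rpm for 60 s then accelerated to 60 rpm; time to fall after start of acceleration recorded. Significant impairment defined as >20% reduction in latency time.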

| Structure (SMILES) | inhibition at 2 h, 10 µM (hERG (KCNH2)) [%] | clearance [1] [mL/min/kg] | half-life [2] [h] | pIC50 [3] | bioavailability [4] [%] | AUC/dose (Rattus norvegicus [5]) [µM·h/mg/kg] | ED50 (Rattus norvegicus [6]) [mg/kg] | Activity (Rattus norvegicus [7]) [%] | Activity (Rattus norvegicus [8]) [%] |
| --- | --- | --- | --- | --- | --- | --- | --- | --- | --- |
| CC1CC1C(=O)N[C@H](Cc1ccccc1F)C(=O)N[C@@H]1CCc2c(F)c(F)cc(F)c2N(C(C)C)C1=O (stereo partly drawn) | 0 | 35 | 0.8 | 6.99 | 47 | 0.44 | – | – | – |
| CC(C)N1C(=O)[C@H](NC(=O)[C@@H](Cc2ccccc2F)NC(=O)c2ccccn2)CCc2c(F)c(F)cc(F)c21 | 22 | – | – | 6.35 | – | – | – | – | – |
| CC(C)N1C(=O)[C@H](NC(=O)[C@@H](Cc2ccccc2F)NC(=O)C2CC2C(F)(F)F)CCc2c(F)c(F)cc(F)c21 (stereo partly drawn) | 2 | 23 | 2.2 | 6.86 | 62 | 0.79 | – | – | – |
| CC(C)N1C(=O)[C@H](NC(=O)[C@@H](Cc2ccccc2F)NC(=O)c2ccc(F)cc2C(F)(F)F)CCc2cc(Cl)cc(F)c21 | 17 | 21 | 1.9 | 6.59 | 74 | 0.93 | – | – | – |
| CC(C)N1C(=O)[C@H](NC(=O)[C@@H](Cc2ccccc2OC(F)(F)F)NC(=O)OC(C)(C)C)CCc2cc(F)cc(F)c21 | 21 | 17 | 2.7 | 7.24 | 30 | 0.54 | – | – | – |
| CC(C)N1C(=O)[C@H](NC(=O)[C@@H](Cc2ccccc2OC(F)(F)F)NC(=O)OC(C)(C)C)CCc2ccccc21 | – | – | – | – | – | 0.31 | – | – | – |
| CC(C)N1C(=O)[C@H](NC(=O)[C@@H](Cc2ccccc2F)NC(=O)c2ccc(F)cc2C(F)(F)F)CCc2cc(F)cc(F)c21 | 34 | 21 | 1.9 | 6.58 | 31 | 0.42 | – | – | – |
| CC(C)N1C(=O)[C@H](NC(=O)[C@@H](Cc2ccccc2F)NC(=O)c2ccc(F)cc2C(F)(F)F)CCc2cc(C(F)(F)F)ccc21 | 10 | 33 | 2.5 | 6.44 | 75 | 0.6 | – | – | – |
| CC1CC1N1C(=O)[C@H](NC(=O)[C@@H](Cc2ccccc2F)NC(=O)c2ccc(F)cc2C(F)(F)F)CCc2c(F)c(F)cc(F)c21 (stereo partly drawn) | 44 | – | – | 6.88 | – | – | – | – | – |
| CC(C)N1C(=O)[C@H](NC(=O)[C@@H](Cc2ccccc2OC(F)(F)F)NC(=O)OC(C)(C)C)CCc2c(F)c(F)cc(F)c21 | 24 | – | – | 7.17 | – | – | – | – | – |
| CC(C)N1C(=O)[C@H](NC(=O)[C@@H](Cc2ccccc2F)NC(=O)c2ccc(F)cc2C(F)(F)F)CCc2cc(Cl)ccc21 | – | – | – | – | – | 0.58 | – | – | – |
| CC(C)N1C(=O)[C@H](NC(=O)[C@@H](Cc2ccccc2OC(F)(F)F)NC(=O)OC(C)(C)C)CCc2ccc(C(F)(F)F)cc21 | 19 | 26 | 1.3 | 6.31 | 21 | 0.22 | – | – | – |
| CC(C)N1C(=O)[C@H](NC(=O)[C@@H](Cc2ccccc2F)NC(=O)c2ccc(F)cc2C(F)(F)F)CCc2c(F)c(F)cc(F)c21 | 20 | 19 | 5.6 | 6.99 | 68 | 1 | – | – | – |
| CC(C)N1C(=O)[C@H](NC(=O)[C@@H](Cc2ccccc2OC(F)(F)F)NC(=O)OC(C)(C)C)CCc2ccc(F)cc21 | 26 | 29 | 2.5 | 7.74 | 20 | 0.2 | – | – | – |
| Cc1cccc(C)c1OCC(C)N (stereo not drawn) [MEXILETINE] | – | – | – | – | – | – | 45 | 42 | – |
| CC(C)N1C(=O)[C@H](NC(=O)[C@@H](Cc2ccccc2OC(F)(F)F)NC(=O)OC(C)(C)C)CCc2cc(Cl)ccc21 | – | – | – | – | – | 0.71 | – | – | – |
| CC1CC1N1C(=O)[C@H](NC(=O)[C@@H](Cc2ccccc2F)NC(=O)C2CC2C(F)(F)F)CCc2c(F)c(F)cc(F)c21 (stereo partly drawn) | 54 | – | – | 7.00 | – | – | – | – | – |
| NCC1(CC(=O)O)CCCCC1 [GABAPENTIN] | – | – | – | – | – | – | 50 | 36 | > 20 |
| CC(C)N1C(=O)[C@H](NC(=O)[C@@H](Cc2ccccc2OC(F)(F)F)NC(=O)OC(C)(C)C)CCc2cccc(F)c21 | 24 | 21 | 2.7 | 7.15 | 27 | 0.39 | – | – | – |
| CC(C)N1C(=O)[C@H](NC(=O)[C@@H](Cc2ccccc2F)NC(=O)c2ccccc2C(F)(F)F)CCc2c(F)c(F)cc(F)c21 | 10 | – | – | 6.64 | – | – | – | – | – |
| O=C(N[C@H](Cc1ccccc1F)C(=O)N[C@@H]1CCc2c(F)c(F)cc(F)c2N(C2CC2)C1=O)c1ccc(F)cc1C(F)(F)F | 31 | – | – | 7.07 | – | – | – | – | – |
| CC(C)N1C(=O)[C@H](NC(=O)[C@@H](Cc2ccccc2OC(F)(F)F)NC(=O)OC(C)(C)C)CCc2cc(F)ccc21 | 24 | 16 | 2.3 | 7.47 | 35 | 0.66 | – | – | – |
| CC(C)N1C(=O)[C@H](NC(=O)[C@@H](Cc2ccccc2OC(F)(F)F)NC(=O)OC(C)(C)C)CCc2cc(C(F)(F)F)ccc21 | 7 | 39 | 1.9 | 6.74 | 59 | 0.41 | – | – | – |
| CC(C)N1C(=O)[C@H](NC(=O)[C@@H](Cc2ccccc2F)NC(=O)c2ccc(F)cc2C(F)(F)F)CCc2cc(F)ccc21 | 36 | 36 | 1.7 | 6.60 | 56 | 0.45 | – | – | – |
